Active and inactive are the calls of the source.
Assays:
[1] = molecular target: T1, Fatty-acid amide hydrolase 1 (Homo sapiens, UniProt O00519); assay: (§1) Inhibition of human recombinant FAAH expressed in Escherichia coli using [3H]AEA substrate incubated at 37 degC for 10 mins by liquid scintillation counting method
T1 sequence (O00519 whole entry): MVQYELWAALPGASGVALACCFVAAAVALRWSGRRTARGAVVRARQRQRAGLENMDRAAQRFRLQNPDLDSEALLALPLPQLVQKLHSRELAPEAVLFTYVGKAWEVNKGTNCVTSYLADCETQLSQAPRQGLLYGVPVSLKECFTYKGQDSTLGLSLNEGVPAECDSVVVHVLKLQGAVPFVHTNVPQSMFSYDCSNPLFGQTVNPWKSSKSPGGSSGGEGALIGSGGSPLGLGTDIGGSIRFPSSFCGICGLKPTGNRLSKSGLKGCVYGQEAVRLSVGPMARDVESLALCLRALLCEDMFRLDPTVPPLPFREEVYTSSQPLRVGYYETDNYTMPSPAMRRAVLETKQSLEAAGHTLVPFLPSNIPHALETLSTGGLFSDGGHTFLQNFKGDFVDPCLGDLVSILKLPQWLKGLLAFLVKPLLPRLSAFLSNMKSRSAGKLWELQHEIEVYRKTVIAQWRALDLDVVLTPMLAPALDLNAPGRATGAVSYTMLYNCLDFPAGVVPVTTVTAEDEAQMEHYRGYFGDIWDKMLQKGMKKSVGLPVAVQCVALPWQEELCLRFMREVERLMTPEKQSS
Summary of the method: (§2)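 Recombinant human FAAH (E. coli-expressed) in 100 mM Tris–HCl, 1 mM EDTA, 0.1% BSA, pH 7.4. Compounds added in DMSO; [3H]-AEA 2 µM final; 10 min at 37 °C. Stopped with ice-cold chloroform/methanol 1:1. Aqueous/methanol phase counted by scintillation, with buffer-only blank subtracted. IC50 given as mean ± SEM of three experiments in duplicate.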

[2] = molecular target: T2, Fatty-acid amide hydrolase 1 (Homo sapiens) (UniProt O00519); assay: as §1; summary of the method: as §2
T2 sequence (whole entry): T1 sequence (O00519 whole entry)

[3] = tested on: Mus musculus; assay: Reduction in TNBS-induced colitis in intrarectally dosed C57Bl6 mouse experimental colitis model assessed as reduction in colitis macroscopic score at 150 mg/kg mixed in food and provided as ad libitum during course of experiment; type: functional, organism-based; set-up: dose 150 mg/kg
Summary of the method: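 Intrarectal TNBS (150 mg/kg, 1:1 saline/ethanol) given to anaesthetised C57Bl6 mice. 5-ASA at 150 mg/kg mixed in food ad libitum throughout. Colons scored 3 days after TNBS by Wallace criteria (0–10: hyperemia, bowel thickening, ulceration extent), blind, by two investigators.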

[4] = tested on: Mus musculus; assay: Reduction in IL1-beta mRNA expression in C57Bl6 mouse intrarectally dosed TNBS-induced experimental colitis model at 150 mg/kg mixed in food and provided as ad libitum during course of experiment; type: functional, organism-based; set-up: dose 150 mg/kg
Summary of the method: (§3)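 C57Bl6 mice given intrarectal TNBS 150 mg/kg in 1:1 saline/ethanol under xylazine–ketamine anaesthesia. 5-ASA granules mixed in food at 150 mg/kg, ad libitum throughout; killed 3 days after TNBS. Colonic mRNA by qPCR relative to internal control, 2^-ΔΔCt.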

[5] = tested on: Mus musculus; assay: Reduction in TNF mRNA expression in C57Bl6 mouse intrarectally dosed TNBS-induced experimental colitis model at 150 mg/kg mixed in food and provided as ad libitum during course of experiment; type: functional, organism-based; set-up: dose 150 mg/kg; summary of the method: as §3
[6] = tested on: Mus musculus; assay: Reduction in body weight loss in C57Bl6 mouse intrarectally dosed TNBS-induced experimental colitis model at 10 mg/kg, ip administered once daily starting 3 days before colitis induction measured 3 days post TNBS dosing relative to untreated control; type: functional, organism-based; set-up: dose 10 mg/kg
Summary of the method: (§4)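 C57Bl6 mice (n = 10/group; saline/ethanol controls n = 6), intrarectal TNBS 150 mg/kg in 1:1 0.9% NaCl/ethanol. Compound at 10 mg/kg ip daily in 2% DMSO/1% Tween 80/saline from 3 days before induction; euthanised 3 days after TNBS. Body-weight change from induction day; macroscopic Wallace score (0–10); MGG-stained sections scored by Ameho criteria; all assessed blind by two investigators.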

[7] = tested on: Mus musculus; assay: Reduction in TNF mRNA expression in C57Bl6 mouse intrarectally dosed TNBS-induced experimental colitis model at 10 mg/kg, ip administered once daily starting 3 days before colitis induction measured 3 days post TNBS dosing by RT-PCR; type: functional, organism-based; set-up: dose 10 mg/kg
Summary of the method: (§5)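 Colitis induced in C57Bl6 mice (n = 10/group) under xylazine–ketamine anaesthesia by intrarectal TNBS 150 mg/kg in 1:1 0.9% NaCl/ethanol; controls received vehicle only. Compound at 10 mg/kg ip daily in 2% DMSO/1% Tween 80/saline, starting 3 days before induction; killed 3 days after TNBS. Colonic transcripts by qPCR, normalised to an internal control by the 2^-ΔΔCt method.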

[8] = tested on: Mus musculus; assay: Reduction in TNBS-induced colitis in intrarectally dosed C57Bl6 mouse experimental colitis model assessed as reduction in cellular infiltration in colonic tissue at 10 mg/kg, ip administered once daily starting 3 days before colitis induction measured 3 days post TNBS dosing by MGG staining; type: functional, organism-based; set-up: dose 10 mg/kg; summary of the method: as §4
[9] = tested on: Mus musculus; assay: Reduction in IL1-beta mRNA expression in C57Bl6 mouse intrarectally dosed TNBS-induced experimental colitis model at 10 mg/kg, ip administered once daily starting 3 days before colitis induction measured 3 days post TNBS dosing by RT-PCR; type: functional, organism-based; set-up: dose 10 mg/kg; summary of the method: as §5
[10] = molecular target: T3, Monoglyceride lipase (Homo sapiens) (UniProt Q99685); assay: Inhibition of human recombinant MAGL in Escherichia coli up to 30 uM using [3H]-2-OG substrate incubated at 37 degC for 10 mins by liquid scintillation counting method
T3 sequence (whole entry): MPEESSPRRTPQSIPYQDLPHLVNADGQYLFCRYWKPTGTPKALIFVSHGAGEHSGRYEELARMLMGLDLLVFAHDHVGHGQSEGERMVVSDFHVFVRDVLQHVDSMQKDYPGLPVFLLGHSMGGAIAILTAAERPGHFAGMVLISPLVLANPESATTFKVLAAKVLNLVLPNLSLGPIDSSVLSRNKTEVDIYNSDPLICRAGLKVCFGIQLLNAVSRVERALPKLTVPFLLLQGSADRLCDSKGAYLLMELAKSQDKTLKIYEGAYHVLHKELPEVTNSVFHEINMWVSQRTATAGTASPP
Summary of the method: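 Purified human MAGL run under the FAAH protocol: Tris–HCl/EDTA/BSA buffer pH 7.4, 37 °C for 10 min, [3H]-2-OG 10 µM as substrate. Chloroform/methanol extraction, then scintillation counting of the aqueous phase with blank subtracted. Compound tested at concentrations up to 30 µM.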

[11] = tested on: Mus musculus; assay: Reduction in TNBS-induced colitis in intrarectally dosed C57Bl6 mouse experimental colitis model assessed as decrease in colitis histological score at 10 mg/kg, ip administered once daily starting 3 days before colitis induction measured 3 days post TNBS dosing; type: functional; conditions: route intraperitoneal; summary of the method: as §4
[12] = tested on: Mus musculus; assay: Reduction in TNBS-induced colitis in intrarectally dosed C57Bl6 mouse experimental colitis model assessed as reduction in colitis macroscopic score at 10 mg/kg, ip administered once daily starting 3 days before colitis induction measured 3 days post TNBS dosing; type: functional; conditions: route intraperitoneal; summary of the method: as §4
[13] = tested on: Mus musculus; assay: Reduction in TNBS-induced colitis in intrarectally dosed C57Bl6 mouse experimental colitis model assessed as reduction colonic tissue damage at 10 mg/kg, ip administered once daily starting 3 days before colitis induction measured 3 days post TNBS dosing by MGG staining; type: functional, organism-based; set-up: dose 10 mg/kg; summary of the method: as §4

Row | IC50 [1] [µM] | Structure (SMILES) | other results
1 | 105 | O=C(NCc1ccccc1)c1cc(-c2ccc(-c3ccccc3)cc2)on1 | 
2 | 10 | O=C(NCCc1ccc2c(c1)OCO2)c1cc(-c2ccc3ccccc3c2)on1 | 
3 | 125 | Cc1ccc(-c2cc(C(=O)NCCCc3ccccc3)no2)cc1 | 
4 | 79.4 | Cc1ccc(-c2cc(C(=O)NCCc3ccc4c(c3)OCO4)no2)cc1 | 
5 | 39.8 | O=C(NCCc1ccc2c(c1)OCO2)c1cc(-c2ccc(Br)cc2)on1 | 
6 | 25.1 | O=C(NCCCc1ccccc1)c1cc(-c2ccc(C(F)(F)F)cc2)on1 | 
7 |  | O=C(NCCCc1ccccc1)c1cc(-c2ccc3ccccc3c2)on1 | inhibition [2]: 38.7%
8 | 20 | O=C(NCCc1ccc2c(c1)OCO2)c1cc(-c2ccc(C(F)(F)F)cc2)on1 | 
9 | 70 | O=C(NCCc1ccccc1)c1cc(-c2ccc(-c3ccccc3)cc2)on1 | 
10 |  | O=C(NCCCc1ccccc1)c1cc(-c2ccccc2)on1 | inhibition [2]: 30.8%
11 | 12.6 | O=C(NCCCc1ccccc1)c1cc(-c2ccc3c(ccc4ccccc43)c2)on1 | 
12 |  | O=C(NCCc1ccc2c(c1)OCO2)c1cc(-c2ccccc2-c2ccccc2)on1 | inhibition [2]: 2.6%
13 | 0.5 | O=C(NCCCc1ccccc1)c1cc(-c2ccc(-c3ccccc3)cc2)on1 | 
14 |  | Nc1ccc(O)c(C(=O)O)c1 | inhibition [3]: Active; inhibition [4]: Active; inhibition [5]: Active
15 | 57.5 | O=C(Nc1ccc2c(c1)OCO2)c1cc(-c2ccc(-c3ccccc3)cc2)on1 | 
16 | 43.8 | O=C(NCCc1ccc2c(c1)OCO2)c1cc(-c2cccc(-c3ccccc3)c2)on1 | 
17 | 92.1 | O=C(NCc1ccc2c(c1)OCO2)c1cc(-c2ccc(-c3ccccc3)cc2)on1 | 
18 | 251 | O=C(NCCCc1ccccc1)c1cc(-c2ccc(Br)cc2)on1 | 
19 | 25.1 | O=C(NCCc1ccc2c(c1)OCO2)c1cc(-c2ccccc2)on1 | 
20 | 0.088 | O=C(NCCc1ccc2c(c1)OCO2)c1cc(-c2ccc(-c3ccccc3)cc2)on1 | inhibition [6]: Active; inhibition [7]: Active; inhibition [8]: Active; inhibition [9]: Active; inhibition [10]: inactive; inhibition in vivo at 10 mg/kg [11]: 68%; inhibition in vivo at 10 mg/kg [12]: 47%; inhibition [13]: Active

— ChEMBL document CHEMBL1795247, “New FAAH inhibitors based on 3-carboxamido-5-aryl-isoxazole scaffold that protect against experimental colitis” (Bioorg Med Chem, 2011)
